Assays:
human TAP = target: T1, human TAP (Homo sapiens, UniProt Q03518+Q03519); test: TAP-dependent peptide translocation assay in SLO-permeabilized human cells; assay type: cell-based
T1 sequence (Q03518 1-748): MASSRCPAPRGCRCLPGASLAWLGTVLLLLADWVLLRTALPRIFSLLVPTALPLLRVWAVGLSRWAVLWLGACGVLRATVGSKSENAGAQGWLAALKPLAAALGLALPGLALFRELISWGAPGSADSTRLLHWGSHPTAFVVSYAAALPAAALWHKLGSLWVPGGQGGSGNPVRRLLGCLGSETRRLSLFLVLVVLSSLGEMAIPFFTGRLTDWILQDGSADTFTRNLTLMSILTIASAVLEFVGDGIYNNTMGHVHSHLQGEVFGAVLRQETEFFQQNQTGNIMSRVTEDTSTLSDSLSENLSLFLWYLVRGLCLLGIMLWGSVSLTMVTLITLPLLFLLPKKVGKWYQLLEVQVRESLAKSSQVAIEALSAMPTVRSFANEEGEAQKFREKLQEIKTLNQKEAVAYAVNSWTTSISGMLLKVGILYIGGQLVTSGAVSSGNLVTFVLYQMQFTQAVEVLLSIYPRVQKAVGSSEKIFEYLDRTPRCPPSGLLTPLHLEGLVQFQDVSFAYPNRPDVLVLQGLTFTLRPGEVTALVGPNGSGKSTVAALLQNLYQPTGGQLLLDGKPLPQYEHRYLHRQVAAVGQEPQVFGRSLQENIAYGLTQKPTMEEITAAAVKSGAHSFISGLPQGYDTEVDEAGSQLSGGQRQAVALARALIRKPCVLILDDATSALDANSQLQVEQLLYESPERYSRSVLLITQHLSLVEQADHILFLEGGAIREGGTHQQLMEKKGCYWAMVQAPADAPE
T1 sequence (Q03519 1-686): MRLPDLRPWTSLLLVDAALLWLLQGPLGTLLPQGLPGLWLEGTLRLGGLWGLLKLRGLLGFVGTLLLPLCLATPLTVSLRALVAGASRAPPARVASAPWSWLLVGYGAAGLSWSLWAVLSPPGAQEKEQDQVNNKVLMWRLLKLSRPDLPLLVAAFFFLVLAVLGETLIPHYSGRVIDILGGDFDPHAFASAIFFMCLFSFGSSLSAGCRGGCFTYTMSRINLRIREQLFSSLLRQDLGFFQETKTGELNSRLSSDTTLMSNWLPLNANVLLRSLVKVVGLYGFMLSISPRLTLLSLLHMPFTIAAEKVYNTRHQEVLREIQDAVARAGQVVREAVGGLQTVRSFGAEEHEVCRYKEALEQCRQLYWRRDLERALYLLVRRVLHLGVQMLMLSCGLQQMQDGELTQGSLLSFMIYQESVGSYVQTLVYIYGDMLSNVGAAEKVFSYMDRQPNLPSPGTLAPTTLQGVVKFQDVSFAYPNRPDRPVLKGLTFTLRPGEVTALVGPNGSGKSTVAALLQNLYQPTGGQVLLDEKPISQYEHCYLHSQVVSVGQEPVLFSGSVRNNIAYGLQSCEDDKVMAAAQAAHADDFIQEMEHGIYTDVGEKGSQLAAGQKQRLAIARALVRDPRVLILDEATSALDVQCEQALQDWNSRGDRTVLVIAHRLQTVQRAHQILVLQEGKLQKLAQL
Summary of the method: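 Hmy2.C1R cells washed in KCl/Hepes transport buffer (pH 7.3) at 4°C, then permeabilized with streptolysin O (2 U/ml, 10 min, 37°C). 10^6 cells/sample incubated 10 min at 37°C with chloramine T-iodinated peptide library, ATP-generating system and test compound (3.3 μM, or a concentration series). Stopped with ice-cold EDTA/azide buffer, NP-40 lysed, Con A–Sepharose capture, γ counting. Percent of no-inhibitor transport, duplicates.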

human TAP1+2 = target: T2, human TAP1+2 (Homo sapiens, UniProt Q03518+Q03519); assay type: binding
T2 sequence (Q03518 1-748): T1 sequence (Q03518 1-748)
T2 sequence (Q03519 1-686): T1 sequence (Q03519 1-686)

murine TAP = target: T3, murine TAP (Mus musculus, UniProt P21958+P36371); conditions: cited from earlier work
T3 sequence (P21958 1-724): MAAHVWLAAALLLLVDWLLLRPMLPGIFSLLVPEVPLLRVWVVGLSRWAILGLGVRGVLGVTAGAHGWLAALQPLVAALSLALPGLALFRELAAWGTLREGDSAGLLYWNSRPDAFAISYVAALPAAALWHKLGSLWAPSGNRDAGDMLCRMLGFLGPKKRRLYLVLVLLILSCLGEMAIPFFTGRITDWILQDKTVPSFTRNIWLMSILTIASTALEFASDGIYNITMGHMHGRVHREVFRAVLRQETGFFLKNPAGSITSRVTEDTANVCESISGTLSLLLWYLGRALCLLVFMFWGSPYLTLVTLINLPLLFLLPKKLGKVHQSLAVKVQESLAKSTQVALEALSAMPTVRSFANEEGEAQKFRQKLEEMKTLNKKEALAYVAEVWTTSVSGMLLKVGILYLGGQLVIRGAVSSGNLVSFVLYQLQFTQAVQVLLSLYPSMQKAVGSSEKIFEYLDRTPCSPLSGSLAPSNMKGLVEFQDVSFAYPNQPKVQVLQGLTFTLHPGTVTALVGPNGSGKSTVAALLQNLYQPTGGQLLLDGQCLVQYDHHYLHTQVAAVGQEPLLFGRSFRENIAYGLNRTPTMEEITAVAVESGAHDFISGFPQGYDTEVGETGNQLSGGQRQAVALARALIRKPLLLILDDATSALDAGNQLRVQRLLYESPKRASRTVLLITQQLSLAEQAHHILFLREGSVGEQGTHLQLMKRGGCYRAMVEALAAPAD
T3 sequence (P36371 1-702): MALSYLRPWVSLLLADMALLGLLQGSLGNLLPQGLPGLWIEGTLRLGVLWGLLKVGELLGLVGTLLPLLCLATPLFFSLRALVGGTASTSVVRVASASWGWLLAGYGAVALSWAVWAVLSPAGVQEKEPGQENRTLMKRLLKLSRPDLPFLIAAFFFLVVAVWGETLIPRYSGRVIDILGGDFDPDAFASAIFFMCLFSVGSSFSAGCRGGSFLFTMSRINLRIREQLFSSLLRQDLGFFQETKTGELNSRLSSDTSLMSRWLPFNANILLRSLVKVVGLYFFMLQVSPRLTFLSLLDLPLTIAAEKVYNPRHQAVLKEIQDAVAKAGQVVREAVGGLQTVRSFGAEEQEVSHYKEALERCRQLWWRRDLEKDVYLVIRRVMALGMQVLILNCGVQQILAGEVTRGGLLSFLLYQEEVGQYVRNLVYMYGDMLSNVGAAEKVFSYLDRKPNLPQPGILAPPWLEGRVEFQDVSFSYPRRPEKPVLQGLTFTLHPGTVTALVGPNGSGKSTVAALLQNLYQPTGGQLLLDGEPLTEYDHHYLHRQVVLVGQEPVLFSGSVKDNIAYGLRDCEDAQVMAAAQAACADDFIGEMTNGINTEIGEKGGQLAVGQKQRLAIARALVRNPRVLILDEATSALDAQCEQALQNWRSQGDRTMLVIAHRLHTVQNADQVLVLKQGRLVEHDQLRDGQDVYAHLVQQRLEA

Substance | TAP subunits labeled by cross-linking (human TAP1+2) | ability to block or inhibit mouse TAP (murine TAP) | also measured
1–35 Tpa: 1–35-mer polypeptide with photoactivable phenylalanine analogue Tpa coupled to its NH2 terminus | Both TAP1 and TAP2 subunits were photolabeled | – | block of TAP function compared with the unmodified 1–35 polypeptide (human TAP; data not shown): less efficiently
^125I-labeled Tyr21 1–35 polypeptide: 1–35 polypeptide labeled with 125I at Tyr 21 | only TAP1 crosslinks | – | –
N-acetylated ICP47-1–53: ICP47-1–53 N-acetylated on the resin | – | – | effect of N-acetylation on the ability to inhibit TAP (human TAP; human cell line Hmy2.C1R, compared with 1–53 polypeptide, Fig. 3 E): no effect
rICP47: recombinant ICP47 from HSV-1 | – | unable to block | –
1–35: peptide corresponding to residues 1–35 of ICP47 | – | – | concentration at which full inhibition had just been reached (human TAP; human cell line Hmy2.C1R, chosen for the alanine scan, Fig. 3 D): 3.3 µM
ICP47: herpes simplex virus immediate early protein, 87–amino acid cytosolic polypeptide, inhibitor of TAP | – | inability | –
